Results reported in PMC9052103 (RSC Advances, 2020).
Converted amounts (≈) assume the structure as drawn.

Tests used:
Format in all cases: cell-based
E. coli ATCC 8739 = assay: MIC, 96-well microtiter broth dilution; details: Escherichia coli, ATCC8739, read-out: MIC E. coli ATCC 8739
[1] = tested on: S. epidermidis ATCC 12228; assay: MIC, 96-well microtiter broth dilution; details: Staphylococcus epidermidis, ATCC12228, read-out: MIC S. epidermidis ATCC 12228
S. aureus ATCC 29213 [2] = assay: MIC, 96-well microtiter broth dilution; details: Staphylococcus aureus, ATCC29213, read-out: MIC S. aureus ATCC 29213
E. coli ATCC 25922 = assay: MIC, 96-well microtiter broth dilution; details: Escherichia coli, ATCC25922, read-out: MIC E. coli ATCC 25922
S. aureus ATCC BAA-1720 = assay: MIC, 96-well microtiter broth dilution; details: Staphylococcus aureus, ATCCBAA1720|MRSA, read-out: MIC S. aureus ATCC BAA-1720
S. aureus ATCC BAA-41 = assay: MIC, 96-well microtiter broth dilution; details: Staphylococcus aureus, ATCCBAA41|MRSA, read-out: MIC S. aureus ATCC BAA-41
S. aureus ATCC BAA-1747 = assay: MIC, 96-well microtiter broth dilution; details: Staphylococcus aureus, ATCCBAA1747|MRSA, read-out: MIC S. aureus ATCC BAA-1747
S. aureus ATCC 43300 = assay: MIC, 96-well microtiter broth dilution; details: Staphylococcus aureus, ATCC43300|MRSA, read-out: MIC S. aureus ATCC 43300
E. faecium ATCC 49624 = assay: MIC, 96-well microtiter broth dilution; details: Enterococcus faecium, ATCC49624, read-out: MIC E. faecium ATCC 49624
E. faecalis ATCC 29212 = assay: MIC, 96-well microtiter broth dilution; details: Enterococcus faecalis, ATCC29212, read-out: MIC E. faecalis ATCC 29212
E. coli ATCC BAA-2469 = assay: MIC, 96-well microtiter broth dilution
E. faecium ATCC 700221 = assay: MIC, 96-well microtiter broth dilution; details: Enterococcus faecium, ATCC700221, read-out: MIC E. faecium ATCC 700221
S. aureus ATCC 29213 [3] = assay: In vitro drug resistance development, serial passage
In short: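 Serial passage against S. aureus ATCC 29213: culture from the 0.5 × MIC well of the prior MIC plate diluted to 5 × 10^5 CFU mL−1 and exposed to a range of test compound concentrations. MIC read after 24 h at 37 °C. Cycle repeated 35 times. Ciprofloxacin, vancomycin and rifampin passaged in parallel.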

Structure (SMILES)	MIC (E. coli ATCC 8739) [µg/mL]	MIC [1] [µg/mL]	MIC (S. aureus ATCC 29213 [2]) [µg/mL]	MIC (E. coli ATCC 25922) [µg/mL]	MIC (S. aureus ATCC BAA-1720) [µg/mL]	MIC (S. aureus ATCC BAA-41) [µg/mL]	MIC (S. aureus ATCC BAA-1747) [µg/mL]	MIC (S. aureus ATCC 43300) [µg/mL]	MIC (E. faecium ATCC 49624) [µg/mL]	MIC (E. faecalis ATCC 29212) [µg/mL]	MIC against antibiotics resistant E. coli mutant NDM-1 strain (E. coli ATCC BAA-2469) [µg/mL]	MIC (E. faecium ATCC 700221) [µg/mL]	Increase of MIC after 35 passages (S. aureus ATCC 29213 [3]) [fold]
CC1(C)S[C@@H]2[C@H](NC(=O)[C@H](N)c3ccccc3)C(=O)N2[C@H]1C(=O)O [amp, ampicillin, reference compound]	2 (≈ 5.72 µM)	> 64	> 64	1 (≈ 2.86 µM)	> 64	> 64	> 64	> 64	0.25 (≈ 0.715 µM)	0.5 (≈ 1.43 µM)	> 64	> 64	–
O=C(O)c1cn(C2CC2)c2cc(N3CCNCC3)c(F)cc2c1=O [ciprofloxacin]	–	–	–	–	–	–	–	–	–	–	–	–	32
CN[C@H](CC(C)C)C(=O)N[C@H]1C(=O)N[C@@H](CC(N)=O)C(=O)N[C@H]2C(=O)N[C@H]3C(=O)N[C@H](C(=O)N[C@H](C(=O)O)c4cc(O)cc(O)c4-c4cc3ccc4O)[C@H](O)c3ccc(c(Cl)c3)Oc3cc2cc(c3O[C@@H]2O[C@H](CO)[C@@H](O)[C@H](O)[C@H]2O[C@H]2C[C@](C)(N)[C@H](O)[C@H](C)O2)Oc2ccc(cc2Cl)[C@H]1O [van, vancomycin, reference compound]	> 64	> 64	2 (≈ 1.38 µM)	> 64	0.5 (≈ 0.345 µM)	2 (≈ 1.38 µM)	1 (≈ 0.69 µM)	2 (≈ 1.38 µM)	0.5 (≈ 0.345 µM)	2 (≈ 1.38 µM)	> 64	1020 (≈ 707 µM)	512
Cc1cc(/C=C2\Sc3ccccc3N2CCCN2CCCCC2)c2ccccc2[n+]1C.[I-] [Compound 4a3, (Z)-1,2-Dimethyl-4-((3-(3-(piperidin-1-yl)propyl)benzo[d]thiazol-2(3H)-ylidene)methyl)quinolin-1-ium iodide]	4	8	32	4	32	8	32	32	32	64	–	32	–
CO[C@H]1/C=C/O[C@@]2(C)Oc3c(C)c(O)c4c(O)c(c(/C=N/N5CCN(C)CC5)c(O)c4c3C2=O)NC(=O)/C(C)=C\C=C\[C@H](C)[C@H](O)[C@@H](C)[C@@H](O)[C@@H](C)[C@H](OC(C)=O)[C@@H]1C [rif, rifampin, reference compound]	8 (≈ 9.72 µM)	1 (≈ 1.22 µM)	0.5 (≈ 0.608 µM)	4 (≈ 4.86 µM)	< 0.125	< 0.125	< 0.125	< 0.125	< 0.125	0.5 (≈ 0.608 µM)	> 64	< 0.125	8192
C[n+]1c(/C=C/c2ccc(O)cc2)cc(/C=C2\Sc3ccccc3N2CCCN2CCOCC2)c2ccccc21.[I-] [Compound 4c2, 2-((E)-4-Hydroxystyryl)-1-methyl-4-((Z)-(3-(3-morpholinopropyl)benzo[d]thiazol-2(3H)-ylidene)methyl)quinolin-1-ium iodide]	32	4	16	4	32	8	16	16	8	16	–	4	–
CSc1ccc(/C=C/c2cc(/C=C3\Sc4ccccc4N3CCCN3CCCC3)c3ccccc3[n+]2C)cc1.[I-] [Compound 4d3, 1-Methyl-2-((E)-4-(methylthio)styryl)-4-((Z)-(3-(3-(pyrrolidin-1-yl)propyl)benzo[d]thiazol-2(3H)-ylidene)methyl)quinolin-1-ium iodide]	32	16	16	–	32	32	32	32	64	64	–	32	–
C[n+]1c(/C=C/c2c[nH]c3ccccc23)cc(/C=C2\Sc3ccccc3N2CCCN2CCCC2)c2ccccc21.[I-] [Compound 4d1, 2-((E)-2-(1H-Indol-3-yl)vinyl)-1-methyl-4-((Z)-(3-(3-(pyrrolidin-1-yl)propyl)benzo[d]thiazol-2(3H)-ylidene)methyl)quinolin-1-ium iodide]	16	2	16	4	8	4	8	8	8	32	–	16	–
COc1cccc(OC)c1C(=O)N[C@@H]1C(=O)N2[C@@H]1SC(C)(C)[C@@H]2C(=O)O [meth, methicillin, reference compound]	> 64	0.5 (≈ 1.31 µM)	0.5 (≈ 1.31 µM)	2 (≈ 5.26 µM)	1020 (≈ 2690 µM)	1020 (≈ 2690 µM)	256 (≈ 673 µM)	512 (≈ 1350 µM)	4 (≈ 10.5 µM)	1 (≈ 2.63 µM)	> 64	1.5 (≈ 3.94 µM)	–
C[n+]1c(/C=C/c2ccc(O)cc2)cc(/C=C2\Sc3ccccc3N2CCCN2CCCC2)c2ccccc21.[I-] [Compound 4d2, 2-((E)-4-Hydroxystyryl)-1-methyl-4-((Z)-(3-(3-(pyrrolidin-1-yl)propyl)benzo[d]thiazol-2(3H)-ylidene)methyl)quinolin-1-ium iodide]	32	16	32	32	32	32	32	32	32	64	–	32	–
C[n+]1c(/C=C/c2c[nH]c3ccccc23)cc(/C=C2\Sc3ccccc3N2CCCN2CCOCC2)c2ccccc21.[I-] [Compound 4c1, 2-((E)-2-(1H-Indol-3-yl)vinyl)-1-methyl-4-((Z)-(3-(3-morpholinopropyl)benzo[d]thiazol-2(3H)-ylidene)methyl)quinolin-1-ium iodide]	64	2	16	8	16	16	16	16	16	16	–	8	–
C[n+]1ccc(/C=C2\Sc3ccccc3N2CCCN2CCCCC2)c2ccccc21.[I-] [Compound 4b3, (Z)-1-Methyl-4-((3-(3-(piperidin-1-yl)propyl)benzo[d]thiazol-2(3H)-ylidene)methyl)quinolin-1-ium iodide]	4	2	32	2	16	4	8	8	32	> 64	–	32	–
